We go through 19 molecules from ChEMBL document CHEMBL4152391, “Bile Acid Oligomers and Their Combination with Antibiotics To Combat Bacterial Infections” (J Med Chem, 2018).

Data set [1] deals with Staphylococcus aureus. As to the kind of experiment: Antibiofilm activity against Staphylococcus aureus ATCC 29213 at 128 ug/ml after 18 hrs by XTT-menadione assay relative to control. In kind it is functional. Put shortly: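 Biofilms grown 24 h at 37 °C from suspension at OD600 0.1 in tryptic soy broth with 1% glucose, washed twice with saline, exposed 18 h at 37 °C to twofold serial dilutions; growth and sterility controls. Read by XTT (0.5 mg/mL)–menadione (10 µM) in MHB, 1 h dark at 37 °C, absorbance 450 nm; MBIC50 and MBIC100 = 50% and 100% inhibition.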

Data set [2] concerns Staphylococcus aureus. As to the kind of experiment: Antibacterial activity against Staphylococcus aureus ATCC 29213 at 30 ug after 18 hrs by agar disk-diffusion method. In kind it is functional. Put shortly: (§1)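 Agar disk diffusion per CLSI: compound loaded on sterile 6 mm paper disks, dried, placed on Mueller Hinton agar lawned with bacteria at McFarland 0.5; cefotaxime positive and DMSO solvent controls; 37 °C for 18 h; zone of inhibition diameter measured to nearest whole mm.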

A further data set relates to Pseudomonas aeruginosa. As to the kind of experiment: Antibacterial activity against Pseudomonas aeruginosa at 5 to 100 ug after 18 hrs by agar disk-diffusion method. The class given is functional, organism-based. Put shortly:
as §1

In the next data set the test system is Escherichia coli. As to the kind of experiment: Antibacterial activity against Escherichia coli ATCC 25922 at 5 to 100 ug after 18 hrs by agar disk-diffusion method. The class given is functional, organism-based. Put shortly:
as §1

In another data set the test system is HEK293. As to the kind of experiment: Cytotoxicity against HEK293 cells assessed as decrease in cell viability at 1 to 200 uM after 24 hrs by Alamar Blue assay. In kind it is cell-based. Conditions: human, hek293, 24 h. Put shortly: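 HEK293 cells in DMEM HG, 10% FBS, 1% pen-strep, 37 °C 5% CO2, passage under 30, used at 80% confluency; seeded 1×10^4/well, after 24 h washed and treated 24 h with 1–200 µM in complete medium; alamar blue (0.15 mg/mL) added for 4 h, absorbance 570 and 600 nm; viability relative to untreated cells as 100%.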

The subject of data set [3] is Staphylococcus aureus. As to the kind of experiment: Antibacterial activity against Staphylococcus aureus ATCC 29213 at 5 to 100 ug after 18 hrs by agar disk-diffusion method. In kind it is functional, organism-based. Put shortly: as §1
For data set [4], the system named is Staphylococcus aureus. As to the kind of experiment: Antibacterial activity against Staphylococcus aureus ATCC 29213 after 18 hrs by broth microdilution method. In kind it is functional, organism-based. Conditions: ATCC 29213, 18 h. Put shortly:
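Broth microdilution per CLSI for water-insoluble agents: twofold serial dilutions made in DMSO at 100x final, diluted in Mueller Hinton broth to 1% final DMSO; 5x10^5 cfu/mL bacteria exposed 18 h at 37 °C with positive, growth and sterility controls. MIC = lowest concentration giving complete growth inhibition (turbidity and XTT reduction); IC50 from OD600 dose-response inflection point.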

Converted amounts (≈) assume the structure as drawn. The source made the active and inactive calls. The rule behind the calls is not given here.

Consider `CO/N=C(\C(=O)N[C@@H]1C(=O)N2C(C(=O)O)=C(COC(C)=O)CS[C@H]12)c1csc(N)n1` [CEFOTAXIME], for which, in the data set with Staphylococcus aureus [1], the Activity was less than 50%.
For `C[C@H](CCC(=O)NCCNC(=O)CC[C@@H](C)[C@H]1CC[C@H]2[C@@H]3[C@H](O)C[C@@H]4C[C@H](O)CC[C@]4(C)[C@H]3C[C@H](O)[C@]12C)[C@H]1CC[C@H]2[C@@H]3[C@H](O)C[C@@H]4C[C@H](O)CC[C@]4(C)[C@H]3C[C@H](O)[C@]12C`, the result in the data set with Staphylococcus aureus [2], with Pseudomonas aeruginosa and in the data set on Escherichia coli was inactive. Further, the Activity entry with HEK293 is recorded as “Non-Toxic”.
Regarding `CCCCCCCCCCCCCCCC(=O)NCCN(CCNC(=O)OC(C)(C)C)C(=O)OC(C)(C)C`, the outcome with Pseudomonas aeruginosa and in the data set with Escherichia coli was inactive.
Turning to `C[C@H](CCC(=O)NCCN(CCNC(=O)CC[C@@H](C)[C@H]1CC[C@H]2[C@@H]3CC[C@@H]4C[C@H](O)CC[C@]4(C)[C@H]3C[C@H](O)[C@]12C)CCNC(=O)CC[C@@H](C)[C@H]1CC[C@H]2[C@@H]3CC[C@@H]4C[C@H](O)CC[C@]4(C)[C@H]3C[C@H](O)[C@]12C)[C@H]1CC[C@H]2[C@@H]3CC[C@@H]4C[C@H](O)CC[C@]4(C)[C@H]3C[C@H](O)[C@]12C`, the result with Staphylococcus aureus [3], with Pseudomonas aeruginosa and in the data set with Escherichia coli was inactive. Further, the Activity entry in the data set on HEK293 is recorded as “Non-Toxic”.
Take `CCCCCCCCCCCCCCCC(=O)NCCNCCN`: the result in the data set on Pseudomonas aeruginosa and in the data set with Escherichia coli was inactive.
Turning to `C[C@H](CCC(=O)NCCNCCNCCNC(=O)CC[C@@H](C)[C@H]1CC[C@H]2[C@@H]3[C@H](O)C[C@@H]4C[C@H](O)CC[C@]4(C)[C@H]3C[C@H](O)[C@]12C)[C@H]1CC[C@H]2[C@@H]3[C@H](O)C[C@@H]4C[C@H](O)CC[C@]4(C)[C@H]3C[C@H](O)[C@]12C`, in the data set on Staphylococcus aureus [2] (ATCC 29213, 18 h, read-out: DIZ), the zone of inhibition at 30 µg/disc was found to be 11 mm. Also, the result with Pseudomonas aeruginosa and in the data set with Escherichia coli was inactive. In the data set with Staphylococcus aureus [4], this molecule showed an IC50 of 12.1 µg/mL (≈ 13 µM). Also, it took 16 µg/mL (≈ 17.3 µM) to inhibit growth in the data set on Staphylococcus aureus [4] (MIC).
`C[C@H](CCC(=O)NCCCNC(=O)CC[C@@H](C)[C@H]1CC[C@H]2[C@@H]3CC[C@@H]4C[C@H](O)CC[C@]4(C)[C@H]3C[C@H](O)[C@]12C)[C@H]1CC[C@H]2[C@@H]3CC[C@@H]4C[C@H](O)CC[C@]4(C)[C@H]3C[C@H](O)[C@]12C`: the outcome in the data set on Staphylococcus aureus [2], in the data set on Pseudomonas aeruginosa and with Escherichia coli was inactive. For the same molecule, the Activity entry with HEK293 is recorded as “Non-Toxic”.
Turning to `C[C@H](CCC(=O)NCCN(CCN(CCNC(=O)CC[C@@H](C)[C@H]1CC[C@H]2[C@@H]3[C@H](O)C[C@@H]4C[C@H](O)CC[C@]4(C)[C@H]3C[C@H](O)[C@]12C)C(=O)OC(C)(C)C)C(=O)OC(C)(C)C)[C@H]1CC[C@H]2[C@@H]3[C@H](O)C[C@@H]4C[C@H](O)CC[C@]4(C)[C@H]3C[C@H](O)[C@]12C`, the outcome in the data set with Staphylococcus aureus [3], in the data set with Pseudomonas aeruginosa and in the data set on Escherichia coli was inactive.
As to `C[C@H](CCC(=O)N1CCCN(C(=O)CC[C@@H](C)[C@H]2CC[C@H]3[C@@H]4[C@H](O)C[C@@H]5C[C@H](O)CC[C@]5(C)[C@H]4C[C@H](O)[C@]23C)CCN(C(=O)CC[C@@H](C)[C@H]2CC[C@H]3[C@@H]4[C@H](O)C[C@@H]5C[C@H](O)CC[C@]5(C)[C@H]4C[C@H](O)[C@]23C)CCCN(C(=O)CC[C@@H](C)[C@H]2CC[C@H]3[C@@H]4[C@H](O)C[C@@H]5C[C@H](O)CC[C@]5(C)[C@H]4C[C@H](O)[C@]23C)CC1)[C@H]1CC[C@H]2[C@@H]3[C@H](O)C[C@@H]4C[C@H](O)CC[C@]4(C)[C@H]3C[C@H](O)[C@]12C`, the result with Staphylococcus aureus [3], in the data set on Pseudomonas aeruginosa and with Escherichia coli was inactive. Also, the Activity entry with HEK293 is given as “Non-Toxic”.
With `C[C@H](CCC(=O)NCCCNC(=O)CC[C@@H](C)[C@H]1CC[C@H]2[C@@H]3[C@H](O)C[C@@H]4C[C@H](O)CC[C@]4(C)[C@H]3C[C@H](O)[C@]12C)[C@H]1CC[C@H]2[C@@H]3[C@H](O)C[C@@H]4C[C@H](O)CC[C@]4(C)[C@H]3C[C@H](O)[C@]12C`, the result in the data set with Staphylococcus aureus [2], with Pseudomonas aeruginosa and with Escherichia coli was inactive. Moreover, the Activity entry in the data set on HEK293 is given as “Non-Toxic”.
For `CC(C)(C)OC(=O)NCCN(CCN)C(=O)OC(C)(C)C`, the outcome with Pseudomonas aeruginosa and in the data set with Escherichia coli was inactive.
With `CC(=O)N(CCNC(=O)CC[C@@H](C)[C@H]1CC[C@H]2[C@@H]3[C@H](O)C[C@@H]4C[C@H](O)CC[C@]4(C)[C@H]3C[C@H](O)[C@]12C)CCNC(=O)CC[C@@H](C)[C@H]1CC[C@H]2[C@@H]3[C@H](O)C[C@@H]4C[C@H](O)CC[C@]4(C)[C@H]3C[C@H](O)[C@]12C`, the result with Staphylococcus aureus [3], with Pseudomonas aeruginosa and in the data set on Escherichia coli was inactive.
On to `CN[C@H](CC(C)C)C(=O)N[C@H]1C(=O)N[C@@H](CC(N)=O)C(=O)N[C@H]2C(=O)N[C@H]3C(=O)N[C@H](C(=O)N[C@H](C(=O)O)c4cc(O)cc(O)c4-c4cc3ccc4O)[C@H](O)c3ccc(c(Cl)c3)Oc3cc2cc(c3O[C@@H]2O[C@H](CO)[C@@H](O)[C@H](O)[C@H]2O[C@H]2C[C@](C)(N)[C@H](O)[C@H](C)O2)Oc2ccc(cc2Cl)[C@H]1O` [VANCOMYCIN], for which the Activity in the data set with Staphylococcus aureus [1] is less than 50%.
Take `C[C@H](CCC(=O)NCCNC(=O)CC[C@@H](C)[C@H]1CC[C@H]2[C@@H]3CC[C@@H]4C[C@H](O)CC[C@]4(C)[C@H]3C[C@H](O)[C@]12C)[C@H]1CC[C@H]2[C@@H]3CC[C@@H]4C[C@H](O)CC[C@]4(C)[C@H]3C[C@H](O)[C@]12C`: the result in the data set with Staphylococcus aureus [2], in the data set with Pseudomonas aeruginosa and with Escherichia coli was inactive. The Activity entry in the data set on HEK293 is “Non-Toxic”.
On to `C[C@H](CCC(=O)NCCN(CCNC(=O)CC[C@@H](C)[C@H]1CC[C@H]2[C@@H]3[C@H](O)C[C@@H]4C[C@H](O)CC[C@]4(C)[C@H]3C[C@H](O)[C@]12C)CCNC(=O)CC[C@@H](C)[C@H]1CC[C@H]2[C@@H]3[C@H](O)C[C@@H]4C[C@H](O)CC[C@]4(C)[C@H]3C[C@H](O)[C@]12C)[C@H]1CC[C@H]2[C@@H]3[C@H](O)C[C@@H]4C[C@H](O)CC[C@]4(C)[C@H]3C[C@H](O)[C@]12C`, for which the result in the data set on Staphylococcus aureus [3], with Pseudomonas aeruginosa and in the data set on Escherichia coli was inactive. Also, the Activity result in the data set on HEK293 is recorded as “Non-Toxic”.
As for `CCCCCCCCCCCCCCCC(=O)NCCNCCNC(=O)CC[C@@H](C)[C@H]1CC[C@H]2[C@@H]3[C@H](O)C[C@@H]4C[C@H](O)CC[C@]4(C)[C@H]3C[C@H](O)[C@]12C`, the result in the data set with Staphylococcus aureus [3], in the data set on Pseudomonas aeruginosa and in the data set on Escherichia coli was inactive.
Take `C[C@H](CCC(=O)NCCNCCNC(=O)CC[C@@H](C)[C@H]1CC[C@H]2[C@@H]3CC[C@@H]4C[C@H](O)CC[C@]4(C)[C@H]3C[C@H](O)[C@]12C)[C@H]1CC[C@H]2[C@@H]3CC[C@@H]4C[C@H](O)CC[C@]4(C)[C@H]3C[C@H](O)[C@]12C`: the outcome with Staphylococcus aureus [2], with Pseudomonas aeruginosa and in the data set on Escherichia coli was inactive.
On to `C[C@H](CCC(=O)NCCCCCNC(=O)CC[C@@H](C)[C@H]1CC[C@H]2[C@@H]3[C@H](O)C[C@@H]4C[C@H](O)CC[C@]4(C)[C@H]3C[C@H](O)[C@]12C)[C@H]1CC[C@H]2[C@@H]3[C@H](O)C[C@@H]4C[C@H](O)CC[C@]4(C)[C@H]3C[C@H](O)[C@]12C`, for which the outcome in the data set on Staphylococcus aureus [3], with Pseudomonas aeruginosa and with Escherichia coli was inactive.
On to `CCCCCCCCCCCCCCCC(=O)N(CCNC(=O)CC[C@@H](C)[C@H]1CC[C@H]2[C@@H]3[C@H](O)C[C@@H]4C[C@H](O)CC[C@]4(C)[C@H]3C[C@H](O)[C@]12C)CCNC(=O)CC[C@@H](C)[C@H]1CC[C@H]2[C@@H]3[C@H](O)C[C@@H]4C[C@H](O)CC[C@]4(C)[C@H]3C[C@H](O)[C@]12C`, for which the result in the data set with Staphylococcus aureus [3], in the data set on Pseudomonas aeruginosa and in the data set with Escherichia coli was inactive.
